Laboratory results from ChEMBL document CHEMBL1157407, “Inhibitors of bacterial multidrug efflux pumps from the resin glycosides of Ipomoea murucoides” (2008).
≈ marks a conversion by molar mass, not a printed value.

Tests used:
Format in all cases: functional
[1] = system: HeLa; assay: Cytotoxicity against human HeLa cells after 72 hrs; conditions: read-out: ED50 (the source's name)
In short: (§1)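 Cells grown in RPMI 1640 with 10% fetal bovine serum at 37 °C, 5% CO2, humidified. Log-phase cells treated in triplicate with test samples at 0.16–20 μg/mL for 72 h. Growth read by the NCI sulforhodamine method. ED50 is the dose inhibiting 50% of control growth, estimated from a semilog plot of concentration against percentage of viable cells.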

[2] = system: KB; assay: Cytotoxicity against human KB cells after 72 hrs; conditions: read-out: ED50 (the source's name); in short: as §1
[3] = system: HEp-2; assay: Cytotoxicity against human Hep2 cells after 72 hrs; conditions: HEp-2, 72 h, read-out: ED50 (the source's name); in short: as §1
[4] = system: Staphylococcus aureus; assay: Antimicrobial activity against multidrug-resistant Staphylococcus aureus over expressing NorA MDR efflux pump
In short: (§2)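 Broth microdilution MIC per NCCLS guidelines, at least in duplicate, in cation-adjusted Mueller-Hinton broth (20 mg/L Ca2+, 10 mg/L Mg2+). Strains grown on nutrient agar first. Inoculum 5×10^5 cfu prepared in 0.9% saline against a McFarland standard. Compounds dissolved in DMSO, 2-fold serial dilutions, final 1–512 µg/mL (DMSO ≤3.125% v/v). MIC taken as lowest concentration with no visible growth.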

[5] = system: Staphylococcus aureus; assay: Antimicrobial activity against methicillin-resistant Staphylococcus aureus XU212; in short: as §2
[6] = system: Staphylococcus aureus; assay: Antimicrobial activity against epidemic methicillin-resistant Staphylococcus aureus 15 containing mecA gene; in short: as §2
[7] = system: Staphylococcus aureus; assay: Antimicrobial activity against Staphylococcus aureus ATCC 25923
In short: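 Broth microdilution MIC per NCCLS guidelines, at least in duplicate. Inoculum 5×10^5 cfu prepared in 0.9% saline against a McFarland standard. Cation-adjusted Mueller-Hinton broth with 20 mg/L Ca2+ and 10 mg/L Mg2+. Compounds dissolved in DMSO, then 2-fold serial dilutions, final 1–512 μg/mL; DMSO at most 3.125% v/v. MIC is the lowest concentration giving no visible growth.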

SMILES | EC50 [1] | EC50 [2] | EC50 [3] | MIC [4] | MIC [5] | MIC [6] | MIC [7]
CC[C@]1(O)C[C@@H]2CN(CCc3c([nH]c4ccccc34)[C@@](C(=O)OC)(c3cc4c(cc3OC)N(C)[C@H]3[C@@](O)(C(=O)OC)[C@H](OC(C)=O)[C@]5(CC)C=CCN6CC[C@]43[C@@H]65)C2)C1 [VINBLASTINE] | > 20 µg/mL | > 20 µg/mL | > 20 µg/mL |  |  |  | 
CCCCC[C@H]1CCCCCCCCCC(=O)O[C@H]2[C@H](O)[C@@H](CO)O[C@@H](O[C@H]3[C@H](O1)O[C@H](C)[C@H](O)[C@@H]3O)[C@@H]2O[C@@H]1O[C@@H](C)[C@H](OC(=O)[C@@H](C)CC)[C@@H](O[C@@H]2O[C@@H](C)[C@H](O)[C@@H](O)[C@H]2O)[C@H]1OC(=O)[C@@H](C)CC [TRICOLORIN A] | 4.7 µg/mL (≈ 4.59 µM) | 1 µg/mL (≈ 0.977 µM) | 1.6 µg/mL (≈ 1.56 µM) | 8 µg/mL (≈ 7.82 µM) | 8 µg/mL (≈ 7.82 µM) | 4 µg/mL (≈ 3.91 µM) | 16 µg/mL (≈ 15.6 µM)
CCCCC[C@H]1CCCCCCCCCC(=O)O[C@H]2[C@@H](O)[C@H](O[C@H]3[C@H](O1)O[C@H](C)[C@H](O)[C@@H]3O)O[C@@H](C)[C@@H]2O[C@@H]1O[C@@H](C)[C@H](O[C@@H]2O[C@@H](C)[C@H](OC(=O)[C@@H](C)CC)[C@@H](O)[C@H]2O)[C@@H](O[C@@H]2O[C@@H](C)[C@H](O)[C@@H](O)[C@H]2O)[C@H]1OC(=O)CCCCCC[C@H](O)CCCC [MURUCOIDIN X] | > 20 µg/mL | 15.7 µg/mL (≈ 12.4 µM) | > 20 µg/mL | > 512 µg/mL | > 512 µg/mL | > 512 µg/mL | > 512 µg/mL
CCCCC[C@H]1CCCCCCCCCC(=O)O[C@H]2[C@H](O[C@H]3[C@H](O1)O[C@H](C)[C@H](O)[C@@H]3O)O[C@@H](C)[C@H](O[C@@H]1O[C@@H](C)[C@H](O[C@@H]3O[C@@H](C)[C@H](OC(=O)C(C)C)[C@@H](O)[C@H]3O)[C@@H](O[C@@H]3O[C@@H](C)[C@H](O)[C@@H](O)[C@H]3O)[C@H]1OC(=O)[C@@H](C)CC)[C@H]2O [MURUCOIDIN II] | 16 µg/mL (≈ 14 µM) | > 20 µg/mL | > 20 µg/mL | > 512 µg/mL | > 512 µg/mL | > 512 µg/mL | > 512 µg/mL
CCCCCCCCCCCC(=O)O[C@H]1[C@H](O[C@@H]2[C@H]3OC(=O)CCCCCCCCC[C@H](CCCCC)O[C@@H]4O[C@H](C)[C@H](O)[C@H](O)[C@H]4O[C@H](O[C@H]2C)[C@@H]3O)O[C@@H](C)[C@H](O[C@@H]2O[C@@H](C)[C@H](OC(=O)[C@@H](C)CC)[C@@H](O)[C@H]2O)[C@H]1O[C@@H]1O[C@@H](C)[C@H](O)[C@@H](O)[C@H]1O [PESCAPREIN III] | > 20 µg/mL | 15.7 µg/mL (≈ 12.5 µM) | 4.7 µg/mL (≈ 3.76 µM) | > 512 µg/mL | > 512 µg/mL | > 512 µg/mL | > 512 µg/mL
CCCCC[C@H]1CCCCCCCCCC(=O)O[C@H]2[C@H](O[C@H]3[C@H](O1)O[C@H](C)[C@H](O)[C@@H]3O)O[C@@H](C)[C@H](O[C@@H]1O[C@@H](C)[C@H](O[C@@H]3O[C@@H](C)[C@H](OC(=O)[C@@H](C)CC)[C@@H](O)[C@H]3O)[C@@H](O[C@@H]3O[C@@H](C)[C@H](O)[C@@H](O)[C@H]3O)[C@H]1OC(=O)[C@@H](C)CC)[C@H]2O [MURUCOIDIN III] | > 20 µg/mL | 15.4 µg/mL (≈ 13.4 µM) | 10.7 µg/mL (≈ 9.28 µM) | > 512 µg/mL | > 512 µg/mL | > 512 µg/mL | > 512 µg/mL
CCCCC[C@H]1CCCCCCCCCC(=O)O[C@H]2[C@H](O[C@H]3[C@H](O1)O[C@H](C)[C@H](O)[C@@H]3O)O[C@@H](C)[C@H](O[C@@H]1O[C@@H](C)[C@H](O[C@@H]3O[C@@H](C)[C@H](O)[C@@H](O)[C@H]3O)[C@@H](O[C@@H]3O[C@@H](C)[C@H](O)[C@@H](O)[C@H]3O)[C@H]1OC(=O)[C@@H](C)CC)[C@H]2O [MURUCOIDIN I] | > 20 µg/mL | > 20 µg/mL | > 20 µg/mL | 32 µg/mL (≈ 29.9 µM) | 512 µg/mL (≈ 479 µM) | 256 µg/mL (≈ 239 µM) | > 512 µg/mL
CN(C)[C@@H]1C(O)=C(C(N)=O)C(=O)[C@@]2(O)C(O)=C3C(=O)c4c(O)cccc4[C@@](C)(O)[C@H]3C[C@@H]12 [TETRACYCLINE] |  |  |  | 32 µg/mL (≈ 72 µM) | 512 µg/mL (≈ 1150 µM) | 256 µg/mL (≈ 576 µM) | > 512 µg/mL
CCCCC[C@H]1CCCCCCCCCC(=O)O[C@H]2[C@@H](O)[C@H](O[C@H]3[C@H](O1)O[C@H](C)[C@H](O)[C@@H]3O)O[C@@H](C)[C@@H]2O[C@@H]1O[C@@H](C)[C@H](O[C@@H]2O[C@@H](C)[C@H](OC(=O)C(C)C)[C@@H](O)[C@H]2O)[C@@H](O[C@@H]2O[C@@H](C)[C@H](O)[C@@H](O)[C@H]2O)[C@H]1OC(=O)[C@@H](C)CC [MURUCOIDIN IX] | 12.4 µg/mL (≈ 10.9 µM) | > 20 µg/mL | 10.2 µg/mL (≈ 8.95 µM) | > 512 µg/mL | > 512 µg/mL | > 512 µg/mL | > 512 µg/mL
CCCCC[C@H]1CCCCCCCCCC(=O)O[C@H]2[C@@H](O)[C@H](O[C@H]3[C@H](O1)O[C@H](C)[C@H](O)[C@@H]3O)O[C@@H](C)[C@@H]2O[C@@H]1O[C@@H](C)[C@H](O[C@@H]2O[C@@H](C)[C@H](OC(=O)[C@@H](C)CC)[C@@H](O)[C@H]2O)[C@@H](O[C@@H]2O[C@H](CO)[C@@H](O)[C@H](O)[C@H]2O)[C@H]1OC(=O)[C@@H](C)CC [MURUCOIDIN V] | 13.2 µg/mL (≈ 11.3 µM) | > 20 µg/mL | > 20 µg/mL | 64 µg/mL (≈ 54.7 µM) | 256 µg/mL (≈ 219 µM) | 128 µg/mL (≈ 109 µM) | > 512 µg/mL
CCCCC[C@H]1CCCCCCCCCC(=O)O[C@H]2[C@H](O)[C@@H](CO)O[C@@H](O[C@H]3[C@H](O1)O[C@H](C)[C@@H](O)[C@@H]3O)[C@@H]2O[C@@H]1O[C@@H](C)[C@H](OC(=O)[C@@H](C)CC)[C@@H](O[C@@H]2O[C@@H](C)[C@H](O)[C@@H](O)[C@H]2O)[C@H]1OC(=O)[C@@H](C)CC [TRICOLORIN E] | > 20 µg/mL | > 20 µg/mL | > 20 µg/mL | 8 µg/mL (≈ 7.82 µM) | 8 µg/mL (≈ 7.82 µM) | 8 µg/mL (≈ 7.82 µM) | 16 µg/mL (≈ 15.6 µM)
COC(=O)[C@H]1[C@H]2C[C@@H]3c4[nH]c5cc(OC)ccc5c4CCN3C[C@H]2C[C@@H](OC(=O)c2cc(OC)c(OC)c(OC)c2)[C@@H]1OC [RESERPINE] |  |  | > 20 µg/mL |  |  |  | 
C/C=C(\C)C(=O)O[C@H]1[C@H](O)[C@@H](O)[C@H](O[C@@H]2[C@H]3OC(=O)CCCCCCCCC[C@H](CCCCC)O[C@@H]4O[C@H](C)[C@@H](O)[C@H](O)[C@H]4O[C@@H]4O[C@H](CO)[C@@H](OC(=O)[C@H](C)[C@@H](C)O)[C@H](O)[C@H]4O[C@H](O[C@H]2C)[C@@H]3OC(=O)[C@@H](C)CC)O[C@@H]1C [ORIZABIN IX] | > 20 µg/mL | > 20 µg/mL | > 20 µg/mL | 512 µg/mL (≈ 457 µM) | 256 µg/mL (≈ 228 µM) | 256 µg/mL (≈ 228 µM) | > 512 µg/mL
CCn1cc(C(=O)O)c(=O)c2cc(F)c(N3CCNCC3)cc21 [NORFLOXACIN] |  |  | > 20 µg/mL | 32 µg/mL (≈ 100 µM) | 512 µg/mL (≈ 1600 µM) | 256 µg/mL (≈ 802 µM) | > 512 µg/mL
